{"source": "ChEMBL document CHEMBL1122405", "about": "“Structure--activity relationships for and potentiation of the antimitogenic activity of 2-5A core derived from 2-5A, a mediator of interferon action” (J Med Chem, 1983)", "type_in_all_cases": "functional", "key": {"Nucleic Acid [1]": {"test_system": "Nucleic Acid", "experiment": "Percent inhibition of DNA synthesis ([Me-3H] thymidine incorporation) at 50 uM concentration", "method_in_brief": "(§1)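 Balb/c 3T3 cells were grown to confluence in Eagle's MEM with 10% fetal calf serum. They were synchronized in serum-free medium containing 10% spent medium, then stimulated with fresh medium plus 10% FCS, with or without oligonucleotide at a final 5 or 50 μM. At set intervals, duplicate cultures were pulsed 1 h with [3H]thymidine (40 Ci/mmol) and TCA-insoluble cpm counted. % inhibition = 100[1 − treated/control], using cpm summed over the control peak DNA-synthesis period (e.g. 15–16, 17–18, 19–20 h).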"}, "[2]": {"experiment": "Percent inhibition of protein synthesis ([35S]methionine incorporation) at 5 uM concentration", "method_in_brief": "(§2)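 Confluent Balb/c 3T3 cells were synchronized in methionine-free, serum-free medium containing 10% spent medium. They were then stimulated with fresh methionine-free medium plus 10% fetal calf serum, with or without oligonucleotide at a final 5 or 50 μM. At set intervals, duplicate cultures were pulse-labeled 1 h with [35S]methionine (147 mCi/mmol) and TCA-insoluble cpm measured. % inhibition = 100[1 − treated cpm/untreated cpm].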"}, "[3]": {"experiment": "Percent inhibition of protein synthesis ([35S]methionine incorporation) at 50 uM concentration", "method_in_brief": "as §2"}, "Nucleic Acid [4]": {"test_system": "Nucleic Acid", "experiment": "Percent inhibition of DNA synthesis ([Me-3H] thymidine incorporation) at 5 uM concentration", "method_in_brief": "as §1"}}}
{"smiles": "Nc1ncnc2c1ncn2[C@@H]1O[C@H](COP(=O)(O)O[C@@H]2[C@H](O)[C@@H](COP(=O)(O)O[C@@H]3[C@H](O)[C@@H](COP(=O)(O)OP(=O)(O)OP(=O)(O)O)O[C@H]3n3cnc4c(N)ncnc43)O[C@H]2n2cnc3c(N)ncnc32)[C@@H](O)[C@H]1O", "values": [{"measurement": "inhibition", "setting": "Nucleic Acid [1]", "result": 27, "unit": "%"}, {"measurement": "inhibition", "setting": "[2]", "result": 11, "unit": "%"}, {"measurement": "inhibition", "setting": "[3]", "result": 21, "unit": "%"}, {"measurement": "inhibition", "setting": "Nucleic Acid [4]", "result": 11, "unit": "%"}]}
{"smiles": "Nc1ncnc2c1ncn2[C@@H]1O[C@H](COP(=O)(O)O[C@@H]2[C@H](O)[C@@H](COP(=O)(O)O[C@@H]3[C@H](O)[C@@H](CO)O[C@H]3n3cnc4c(N)ncnc43)O[C@H]2n2cnc3c(N)ncnc32)[C@@H](O)[C@H]1O", "values": [{"measurement": "inhibition", "setting": "Nucleic Acid [1]", "result": 48, "unit": "%"}, {"measurement": "inhibition", "setting": "[2]", "result": 0, "unit": "%"}, {"measurement": "inhibition", "setting": "[3]", "result": 14, "unit": "%"}, {"measurement": "inhibition", "setting": "Nucleic Acid [4]", "result": 14, "unit": "%"}]}
{"smiles": "Nc1ncnc2c1ncn2[C@@H]1O[C@H](COP(=O)(O)O[C@@H]2[C@H](O)[C@@H](COP(=O)(O)O[C@@H]3[C@H](O)[C@@H](COP(=O)(O)O)O[C@H]3n3cnc4c(N)ncnc43)O[C@H]2n2cnc3c(N)ncnc32)[C@@H](O)[C@H]1O", "values": [{"measurement": "inhibition", "setting": "Nucleic Acid [1]", "result": 54, "unit": "%"}, {"measurement": "inhibition", "setting": "[2]", "result": 0, "unit": "%"}, {"measurement": "inhibition", "setting": "[3]", "result": 33, "unit": "%"}, {"measurement": "inhibition", "setting": "Nucleic Acid [4]", "result": 15, "unit": "%"}]}
